# Screening results deposited in PubChem BioAssay by several laboratories.
# UPR CHOP act: apoptotic UPR (CHOP) activation | CHO-CHOP luciferase reporter, luminescence; percent of tunicamycin response over DMSO baseline | activation, % at 10 µM | 0.34% of 330,000 active | AID 449763;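 active means at 10 µM dose, activation of 40% or more, normalized to positive control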;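 further: 100% = tunicamycin at 10 µg/mL and 0% = DMSO alone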
#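 Evaluation: % reporter activation, DMSO baseline versus tunicamycin full activation; System: CHO-CHOP luciferase reporter cell line; Input: 500 cells/well; Incubation: 6 h compound treatment, 37 °C; Measured by: Steady-Glo luciferase luminescence; Dosing: one dose, 10 µM in 0.5% DMSO; Buffer or medium: F12 medium, 10% FBS; Benchmarks: positive tunicamycin 10 µg/mL, negative DMSO alone.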
# Tb MetRS inh: blocks T. brucei methionyl-tRNA synthetase activity; purified T. brucei MetRS, ATP depletion, Kinase-Glo luminescence; inhibition, % at 11.9 µM; 0.4% of 360,000 active;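 active means inhibition above a per-plate cutoff of the control wells' mean inhibition plus 3 SD, cut at about 5.5% in these data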;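 further: 0% = DMSO wells median and 100% = median of wells with control inhibitor compound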
#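 Measured by: Kinase-Glo luciferase luminescence reporting remaining unconsumed ATP. Material: purified T. brucei MetRS enzyme. Doses: 11.9 µM compound single dose, 0.9% DMSO. Medium: HEPES buffer containing pyrophosphatase, BSA, spermine, DTT. Times: 15 min preincubation, 2 h reaction, all 25 °C. Reagent: methionine, ATP and bulk E. coli tRNA.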
# CHOP inhibitor: CHOP inhibition in unfolded protein response | CHO-K1 CHOP-promoter luciferase, tunicamycin-induced, 15-18 h | inhibition, % at 10 µM | 3.8% of 220,000 active | AID 2732;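 active means compounds that reduced the stress-induced luciferase reporter signal by more than about 70% of percent inhibition, limit read from the data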;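 further: 0% = tunicamycin plus vehicle and 100% = wells without tunicamycin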
# V-ATPase pHluor: regulators of yeast V-ATPase proton transport | S. cerevisiae, pHLuorin cytosolic pH fluorescence | response, % at 10 µM | 0.37% of 350,000 active; in the data active means response mostly above about 7.3%, no sharp cut-off; inactive means mostly below about 5.4%; further: actives read high
# XBP1 UPR activ: adaptive UPR (XBP1) activation; 0.33% of 330,000 active; activation, % at 20 µM; CHO-XBP1 luciferase reporter, IRE1-XBP1 UPR activation, luminescence; percent of tunicamycin response, DMSO as zero;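 active means versus positive control, 20 µM dose yields 30% or more activation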;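 further: 100% = tunicamycin at 10 µg/mL and 0% = DMSO only wells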
#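 Signal: luciferase luminescence; Assay system: CHO-XBP1 luciferase reporter cells; Amount: one thousand reporter cells per well; Dosing: 20 µM single concentration, DMSO 1%; Benchmarks: high control tunicamycin 10 µg/mL final, low control DMSO vehicle only; Schedule: 6 h compound exposure at 37 °C, 5% CO2; Evaluation: percent activation relative to tunicamycin reference.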
# * marks the source's active call; other numbers are inactive results; . = no result given. Only a selection was taken, and hits are over-represented in it overall.
SMILES,UPR CHOP act,Tb MetRS inh,CHOP inhibitor,V-ATPase pHluor,XBP1 UPR activ
COC(=O)[C@]1(Cc2ccccc2)N[C@H](CN(C)S(=O)(=O)c2ccc(C(C)(C)C)cc2)[C@@H]2C(=O)N(Cc3ccccc3)C(=O)[C@@H]21,1,-1,.,0,-1
C=CCn1c(SCc2c(C)noc2C)nc2sc3c(c2c1=O)CCCC3,-1,0,83*,-5,0
Clc1ccc(-n2ncc3c(N4CCCC4)ncnc32)cc1,-8,-1,78*,-2,-5
CC(C)(C)CC(C)(C)c1ccc(O)c(CN2CCN(CCC#N)CC2)c1,0,1,73*,0,-2
C=CCN(C(=O)c1ccccn1)C(C(=O)NCc1ccccc1)c1ccccc1F (stereo not drawn),1,-1,-12,1,2
Cc1ccc2nc(/C(C#N)=C\c3ccc(N4CCCCC4)c([N+](=O)[O-])c3)[nH]c2c1,6,-1,79*,1,0
CC(C)CC(=O)NC(c1cccs1)c1ccc2cccnc2c1O (stereo not drawn),5,0,79*,3,0
CCN=c1scc(-c2ccc3c(c2)NC(=O)CO3)n1N=C1CCCC1,-2,0,.,-5,-1
Cc1ccc2c(c1)/C(=N/OS(=O)(=O)c1ccccc1)CCS2,2,-1,.,0,0
CCc1c(C)c(C#N)c2nc3ccccc3n2c1-n1nc(C)cc1C,0,0,-4,-1,-2
CCc1ccc(OCC(O)CN2CCC(CN3C(=O)c4cccc5cccc(c45)C3=O)CC2)cc1 (stereo not drawn),2,1,94*,0,2
COc1cccc(Nc2nc3ccccc3n3nnnc23)c1,3,0,88*,0,11
Cc1cccc(Nc2c(O)nc[nH]c2=O)c1,.,0,.,-4,.
COc1cc(C(=O)NC(=S)Nc2ccc(N3CCCC3)cc2)cc(OC)c1OC,1,0,75*,0,0
Cc1ccc(-c2nc(CS(=O)CC(=O)NCCCN3CCN(Cc4ccccc4)CC3)c(C)o2)cc1 (stereo not drawn),0,-1,.,-6,-4
COc1ccc(CCC(=O)NCCS(=O)(=O)N2CCN(c3ccc(OC)cc3)CC2)cc1,2,0,.,-1,-6
O=C(CN1C(=O)NC(c2ccccc2)(c2ccccc2)C1=O)N1CCOCC1,-1,0,.,0,2
CN(C1=C(N2CCCCC2)C(=O)c2ccccc2C1=O)c1ccccc1,-1,0,71*,.,-2
O=C(COc1ccc2c(c1)CCC2)N1CCN(c2cccc(C(F)(F)F)c2)CC1,-2,0,86*,2,1
Cc1ccoc1C(=O)Nc1ccc(CC(=O)O)cc1,-6,-2,73*,.,-4
COc1ccc(-c2nc(N)ncc2Oc2ccccc2Br)c(O)c1,-1,0,88*,-2,0
CC1CCN(c2cc(N3CCOCC3)c(F)cc2[N+](=O)[O-])CC1,5,0,82*,-1,-2
Cc1ccc2[nH]c(=O)c(CN(Cc3ccc4c(c3)OCO4)Cc3nnnn3Cc3ccco3)cc2c1,-1,0,10,-6,-3
Cc1ccc(-c2cc(-c3ccccc3)c(C#N)c(N)n2)o1,2,0,95*,-4,-1
COc1ccc(C(C)(O)c2nc(-c3cccc(F)c3)cs2)cc1 (stereo not drawn),.,0,.,.,.
SMILES,UPR CHOP act,Tb MetRS inh,CHOP inhibitor,V-ATPase pHluor,XBP1 UPR activ
O=C1NC(=Nc2ccccc2)S/C1=C\C=C\c1ccco1,6,2,87*,-4,0
Cc1c(NC(=O)COC(=O)CSc2ccc([N+](=O)[O-])cc2)c(=O)n(-c2ccccc2)n1C,0,0,.,3,2
CCOc1ccc(C(C(=O)NC2CCCCC2)N(C(=O)Cc2cccs2)c2ccc(-n3cnnn3)c(OC)c2)cc1 (stereo not drawn),1,0,84*,-2,0
CCOc1ccc(OCc2ccc(C(=O)N/N=C(\C)c3ccccn3)cc2)cc1,.,0,53,2,.
O=C(NC(Nc1nc2ccc([N+](=O)[O-])cc2s1)(C(F)(F)F)C(F)(F)F)c1cccnc1,1,-2,90*,3,0
CC(=C/c1ccco1)/C=N/NC(=O)CSc1nnc(SCc2ccc(C)cc2)s1,4,0,80*,0,-3
Cn1c(COc2ccccc2)nnc1SCC(=O)Nc1ccc(N2CCOCC2)c(Cl)c1,1,-1,24,-1,-1
COC(=O)c1oc2ccc(Br)cc2c1NC(=O)CN1CCN(C)CC1,1,0,.,-2,-2
O=C(Nc1ccc2c(c1)OCO2)c1cc(C2CCCCN2C(=O)c2ccccc2)on1 (stereo not drawn),.,0,.,.,.
COc1ccc(C(=O)Nc2nnc(-c3cccs3)s2)cc1,-6,0,70*,-8,-6
Oc1ccc2ccccc2c1CNc1cnc2ccccc2c1,3,0,87*,4,2
Cn1ccnc1-c1nnn(-c2ccc(Cl)c(Cl)c2)n1,0,0,.,1,1
CCn1c(=O)c(C(=O)CN2c3ccccc3CC2C)c(N)n(Cc2ccccc2)c1=O (stereo not drawn),-3,-1,87*,-2,-3
CC(C)C[C@H]1CN(CCCC[C@H]2CNC(=O)C(=O)N2CCC2CCCCC2)C(=O)C(=O)N1CCc1ccccc1,.,-1,.,.,.
CCCn1nnnc1SCC(=O)c1ccc2c(c1)OCCO2,2,0,85*,-1,-3
CCOC(=O)c1c(NC(=O)COC(=O)Cn2c(C)nc3ccccc32)sc2c1CCCC2,-2,0,74*,0,-4
Cc1cccc(NC(=O)CSc2nc(COc3ccccc3)nc3ccccc23)c1C,-2,-1,28,1,-1
COc1ccc(C(=O)NC(=S)Nc2ccc([N+](=O)[O-])cc2C)cc1OC,-1,-1,79*,3,-1
CCOC(=O)c1cc2c(ccn2C)n1Cc1ccccc1C,-1,0,70*,-4,-3
CCCCN(CCCC)Cc1cc2ccccc2c2c1COC2,1,0,76*,2,-4
COc1ccccc1NC(=O)C1=C(C)Nc2nnnn2C1c1ccccc1OC (stereo not drawn),0,-1,11,0,-5
O=C(O)Cn1c(=O)c(-c2ccccc2)nc2ccccc21,2,0,.,-1,-2
Oc1ccc(Br)cc1/C=N/N1CCCCC1,5,-1,53,1,2
CN(C)c1ccc(C=O)c(Oc2ccccc2)c1,.,0,.,-3,.
CC(=O)C[C@H]1SC[C@@H](C(C)C)N1S(=O)(=O)c1ccc(C)cc1,.,-1,.,.,.
O=C(N/N=C/c1ccc(F)cc1)c1cc(-c2ccco2)nc2ccccc12,3,0,31,-7,-1
